pIC50: −log10 of the molar value.
Legend:
Type in all cases: functional, cell-based
Bel-7402 = assay: Cytotoxicity against human Bel7402 cells after 72 hrs by sulforhodamine B assay; settings: Bel-7402, 72 h
Outline: (§1)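 HT-29 and SK-OV-3 (ATCC) grown in McCoy's 5a, BEL-7402 (Shanghai Cell Bank) in RPMI 1640, all with 10% FBS. Cells plated 24 h, then exposed to five concentrations in duplicate for 72 h at 37 °C, 5% CO2. Saline vehicle control. TCA-fixed, SRB-stained, dye solubilized in 10 mM Tris, A510 read. Inhibition relative to control, expressed as IC50.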

SK-OV-3 = assay: Cytotoxicity against human SKOV3 cells after 72 hrs by sulforhodamine B assay; settings: SK-OV-3, 72 h; outline: as §1
HT-29 = assay: Cytotoxicity against human HT-29 cells after 72 hrs by sulforhodamine B assay; settings: HT-29, 72 h
Outline: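 Cells plated 24 h, then exposed to five concentrations in duplicate for 72 h at 37 °C, 5% CO2. Saline vehicle control. TCA-fixed, SRB-stained, dye solubilized in 10 mM Tris, A510 read. Inhibition relative to control, expressed as IC50.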

Row | SMILES | pIC50 (Bel-7402) | pIC50 (SK-OV-3) | pIC50 (HT-29)
1 | C=C1C(=O)[C@]23C[C@H]1CC[C@H]2[C@]12CCC[C@@](C)(COC(C)=O)[C@H]1[C@H](O)[C@]3(O)OC2 [LONGIKAURIN C] | 5.54 | 5.48 | 5.68
2 | CC(=O)OC[C@]1(C)C(OC(C)=O)CC[C@]23CO[C@@](O)(C[C@@H]21)[C@]12C(=O)C4(CCC45C(=O)[C@]46[C@H](O)[C@H]5CC[C@H]4[C@]45CCC(OC(C)=O)[C@@](C)(COC(C)=O)[C@H]4C[C@]6(O)OC5)[C@H](CC[C@@H]31)[C@H]2O (stereo partly drawn) [MAOECRYSTAL M] | 5.22 | 5.15 | < 5.00
3 | C=C1C(=O)[C@@]23C[C@H]1C[C@H]1O[C@H](O)[C@@H]4[C@](C)(COC(C)=O)CC[C@@H](OC2=O)[C@@]4(CO)[C@H]13 [MAOESIN A] | < 5.00 | < 5.00 | < 5.00
4 | C=C1C(=O)[C@]23C[C@H]1CC[C@H]2[C@@]12CO[C@@]3(O)[C@@H](O)[C@@H]1C(C)(C)CC[C@@H]2OC(C)=O [EFFUSANIN B] | 5.14 | 5.68 | 5.39
5 | C=C1C(=O)[C@@]23[C@H](O)C[C@@H]4C(C)(C)CC[C@H](O)[C@@]4(COC(C)=O)[C@@H]2CC[C@@H]1[C@H]3O [HENRYIN] | < 5.00 | 5.23 | 5.22
6 | C=C(C=O)[C@@H]1CC[C@@H]2[C@@H](C1)C(=O)[C@@H](O)[C@@H]1[C@](C)(COC(C)=O)[C@@H](O)CC[C@]12C [ERIOCASIN C] | < 5.00 | < 5.00 | < 5.00
7 | C=C1C(OC(C)=O)[C@]23C[C@H]1CC[C@H]2[C@@]1(CC[C@H](OC(C)=O)[C@@](C)(COC(C)=O)[C@H]1C=O)COC3=O (stereo partly drawn) [MAOESIN F] | < 5.00 | < 5.00 | < 5.00
8 | C=C1C(=O)[C@@]23[C@@H]4C[C@@H]5C(C)(C)CC[C@H](O)[C@@]5(C(OC)O4)[C@@H]2CC[C@@H]1[C@H]3O (stereo partly drawn) [KAMEBACETAL A] | < 5.00 | 5.33 | 5.01
9 | C=C1C(=O)[C@]23C[C@H]1CC[C@H]2[C@@]12CO[C@@]3(O)[C@@H](OC(C)=O)[C@@H]1[C@@](C)(COC(C)=O)CC[C@H]2OC(C)=O [MAOECRYSTAL R] | 5.40 | 5.52 | 5.62
10 | C=C1C(=O)[C@@]23C[C@H]1C[C@H]1OC(O)[C@@H]4[C@](C)(COC(C)=O)[C@H](OC(C)=O)C[C@@H](OC2=O)[C@@]4(CO)[C@H]13 (stereo partly drawn) | < 5.00 | < 5.00 | < 5.00
11 | COc1cccc2c1C(=O)c1c(O)c3c(c(O)c1C2=O)C[C@@](O)(C(=O)CO)C[C@@H]3O[C@H]1C[C@H](N)[C@H](O)[C@H](C)O1 [DOXORUBICIN] | 7.17 | 6.77 | 
12 | C=C1C(=O)[C@]23C[C@H]1CC[C@H]2[C@@]12CO[C@]3(O)[C@@H](O)[C@@H]1[C@](C)(COC(C)=O)CC[C@@H]2OC(C)=O [EFFUSANIN D] | < 5.00 | 5.04 | 5.23
13 | C=C(CO)[C@@H]1C[C@@H](OC(C)=O)[C@@H]2[C@@H](C1)C(=O)[C@@H](O)[C@@H]1C(C)(C)CCC[C@@]21C [ERIOCASIN E] | < 5.00 | < 5.00 | < 5.00
14 | C=C(C=O)[C@@H]1CC[C@@H]2[C@@H](C1)C(=O)[C@@H](O)[C@@H]1[C@](C)(COC(C)=O)[C@@H](OC(C)=O)C[C@H](O)[C@@]21C | < 5.00 | 5.29 | < 5.00
15 | C=C1C(=O)[C@]23C[C@H]1C[C@@H](O)[C@H]2[C@]12CC[C@H](OC(C)=O)[C@@](C)(COC(C)=O)[C@H]1[C@H](O)[C@]3(O)OC2 [MAOESIN C] | < 5.00 | < 5.00 | < 5.00
16 | C=C(C=O)[C@@H]1CCC2=C(C1)C(=O)[C@@H](O)[C@@H]1C(C)(C)[C@H](O)CC[C@@]21C [ERIOCASIN B] | < 5.00 | < 5.00 | < 5.00
17 | C=C1[C@H]2C[C@@H](O)C3(C(=O)C[C@@H]4[C@](C)(COC(C)=O)CCC[C@@]4(C)[C@@H]3C2)[C@@H]1O [ERIOCATISIN A] | < 5.00 | < 5.00 | < 5.00
18 | C=C(C=O)[C@@H]1CC[C@@H]2[C@@H](C1)C(=O)[C@@H](O)[C@@H]1[C@](C)(COC(C)=O)[C@@H](OC(C)=O)CC[C@]12C | < 5.00 | < 5.00 | < 5.00
19 | C=C(C=O)[C@@H]1CC[C@@H]2[C@@H](C1)C(=O)[C@@H](O)[C@@H]1[C@](C)(COC(C)=O)CC[C@H](O)[C@@]21C [ERIOCASIN D] | < 5.00 | 5.24 | < 5.00
20 | C=C1C(O)[C@]23C[C@H]1CC[C@H]2[C@@]1(C)[C@H]([C@H](OC(C)=O)C3=O)[C@](C)(COC(C)=O)CC[C@@H]1O (stereo partly drawn) [MAOESIN E] | < 5.00 | < 5.00 | < 5.00
21 | C=C1C(=O)[C@]23C[C@H]1CC[C@H]2[C@]12CC[C@H](OC(C)=O)[C@@](C)(COC(C)=O)[C@H]1[C@H](O)[C@]3(O)OC2 [MAOECRYSTAL J] | < 5.00 | 5.01 | 5.38
22 | C=C(C=O)[C@@H]1CC[C@@H]2[C@@H](C1)C(=O)[C@@H](O)[C@@H]1C(C)(C)[C@H](O)CC[C@@]21C | < 5.00 | 5.14 | 5.09
23 | C=C1C(=O)[C@]23C[C@H]1C=C[C@H]2[C@]12CC[C@H](OC(C)=O)[C@@](C)(COC(C)=O)[C@H]1[C@H](O)[C@]3(O)OC2 [MAOESIN D] | < 5.00 | < 5.00 | 5.14
